Data as given in ChEMBL document CHEMBL1121573, “2-(Aminomethyl)phenols, a new class of saluretic agents. 1. Effects of nuclear substitution” (J Med Chem, 1980).
Where “and” joins values, the source holds several entries; their conditions need not be identical. Equal values may be shown once. Blank lines part the entries; values can stand above or below the compound they belong to.

What was measured:
[1] = system: Canis familiaris; test: Compound administered intravenously was evaluated for salidiuretic activity measured as sodium ion excretion in Dog; format: ADME, organism-based, Canis lupus familiaris, Urine; parameters: unit not given beside the values; conditions: in vivo, iv
Method in brief: (§1)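 Conditioned female mongrel dogs, postabsorptive, water-loaded (500 mL po) 1 h before sodium pentobarbital anesthesia (30 mg/kg iv). Bladder catheter; creatinine 4 g sc; phosphate–mannitol buffer pH 7.4 infused (3.0 mL/min) throughout. […] Urine Na+ measured; response scored 0–6.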

[2] = system: Canis familiaris; test: Compound administered intravenously was evaluated for salidiuretic activity measured as sodium ion excretion in Dog; Value ranges from 100-249; format: ADME, organism-based, Canis lupus familiaris, Urine; conditions: in vivo, iv; method in brief: as §1
[3] = Compound administered orally at a dose of 5 mg/kg was evaluated for salidiuretic activity measured as sodium ion excretion in Rat; format: organism-based; parameters: dose 5 mg/kg; conditions: Urine
Method in brief: (§2)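 Female Charles-River rats (150–170 g), overnight on sugar diet with water ad libitum. Compound dissolved in DMF, diluted with water containing Tween 80 (final 4% DMF), given po in 5.0 mL; concurrent vehicle placebo. Three rats per metabolism cage; 0–5 h urine analysed for Na+, K+, Cl-. Values: mequiv × 100 per cage, geometric means of three cages per dose; scored 0–6 by Na+.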

[4] = system: Rattus norvegicus; test: Maximum fall in mean arterial blood pressure was measured in SH rats when compound was administered at 40 mg/kg perorally; format: functional; conditions: route oral
[5] = system: Canis familiaris; test: Oral diuretic activity was evaluated by measuring K+ excretion in dog at 10 mg/kg after ip administration (0-6 hr); format: ADME, organism-based, Canis lupus familiaris, Urine; parameters: dose 10 mg/kg, route intraperitoneal; conditions: in vivo
Method in brief: (§3)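 Spontaneous urine was pooled with bladder urine collected by catheterization at 6 h. Volume was measured and Na+, K+ and Cl− were determined by standard methods. Values are geometric means.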

[6] = system: Canis familiaris; test: Oral diuretic activity was evaluated by measuring K+ excretion in dog at 0.3 mg/kg after […] (0-6 hr); format: ADME, organism-based, Canis lupus familiaris, Urine; parameters: dose 0.3 mg/kg, route intraperitoneal; conditions: in vivo
[7] = system: Rattus norvegicus; test: Oral diuretic activity was evaluated by measuring K+ excretion in Rat at 3 mg/kg […] (0-5 hr); format: ADME, organism-based, Urine; parameters: dose 3 mg/kg
Method in brief: (§4)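 Female Charles-River rats (150–170 g) were kept overnight on a sugar diet with water ad libitum. Test substance was dissolved in DMF and diluted with water containing Tween 80 to a final 4% DMF vehicle, then given po in 5.0 mL. Rats were housed three per metabolism cage, and 0–5 h urine was assayed for Na⁺, K⁺ and Cl⁻ alongside concurrent placebo groups. Values are mequiv × 100 per cage, geometric means of three cages per dose.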

[8] = system: Canis familiaris; test: Oral diuretic activity was evaluated by measuring Na+ excretion in dog at 1 mg/kg after ip administration (0-6 hr); format: ADME, organism-based, Canis lupus familiaris, Urine; parameters: dose 1 mg/kg, route intraperitoneal; conditions: in vivo; method in brief: as §3
[9] = system: Canis familiaris; test: Oral diuretic activity was evaluated by measuring Na+ excretion in dog at 5 mg/kg after ip administration (0-6 hr); format: ADME, organism-based, Canis lupus familiaris, Urine; parameters: dose 5 mg/kg, route intraperitoneal; conditions: in vivo; method in brief: as §3
[10] = system: Canis familiaris; test: Oral diuretic activity was evaluated by measuring Cl- excretion in dog at 0.3 mg/kg after […] (0-6 hr); format: ADME, organism-based, Canis lupus familiaris, Urine; parameters: dose 0.3 mg/kg, route intraperitoneal; conditions: in vivo
[11] = species: Rattus norvegicus; test: Time taken for the decrease in arterial pressure was measured; format: functional, Artery
[12] = system: Canis familiaris; test: Oral diuretic activity was evaluated by measuring Cl- excretion in dog at 1 mg/kg after […] (0-6 hr); format: ADME, organism-based, Canis lupus familiaris, Urine; parameters: dose 1 mg/kg, route intraperitoneal; conditions: in vivo
[13] = system: Rattus norvegicus; test: Evaluated for salidiuretic activity measured as sodium ion excretion in Rat, administered orally at a dose of 50 mg/kg; format: functional, Urine; parameters: unit not given beside the values; conditions: route oral; method in brief: as §2
[14] = system: Rattus norvegicus; test: Oral diuretic activity was evaluated by measuring Cl- excretion in Rat at 3 mg/kg […] (0-5 hr); format: ADME, organism-based, Urine; parameters: dose 3 mg/kg, route intraperitoneal; conditions: in vivo
[15] = system: Canis familiaris; test: Oral diuretic activity was evaluated by measuring K+ excretion in dog at 1 mg/kg after ip administration (0-6 hr); format: ADME, organism-based, Canis lupus familiaris, Urine; parameters: dose 1 mg/kg, route intraperitoneal; conditions: in vivo; method in brief: as §3
[16] = system: Rattus norvegicus; test: Oral diuretic activity was evaluated by measuring Cl- excretion in Rat at 27 mg/kg […] (0-5 hr); format: ADME, organism-based, Urine; parameters: dose 27 mg/kg; conditions: in vivo
[17] = system: Canis familiaris; test: Oral diuretic activity was evaluated by measuring Cl- excretion in dog at 5 mg/kg after […] (0-6 hr); format: ADME, organism-based, Canis lupus familiaris, Urine; parameters: dose 5 mg/kg, route intraperitoneal; conditions: in vivo
[18] = system: Rattus norvegicus; test: Compound administered orally at a dose of 81 mg/kg was evaluated for salidiuretic activity measured as sodium ion excretion in Rat; format: ADME, organism-based, Urine; parameters: dose 81 mg/kg, route oral; unit not given beside the values; conditions: in vivo, po; method in brief: as §2
[19] = system: Canis familiaris; test: Oral diuretic activity was evaluated by measuring K+ excretion in dog at 5 mg/kg after ip administration (0-6 hr); format: ADME, organism-based, Canis lupus familiaris, Urine; parameters: dose 5 mg/kg, route intraperitoneal; conditions: in vivo; method in brief: as §3
[20] = system: Canis familiaris; test: Oral diuretic activity was evaluated by measuring Na+ excretion in dog at 10 mg/kg after ip administration (0-6 hr); format: ADME, organism-based, Canis lupus familiaris, Urine; parameters: dose 10 mg/kg, route intraperitoneal; conditions: in vivo; method in brief: as §3
[21] = Evaluated for salidiuretic activity measured as sodium ion excretion in Rat, administered orally at a dose of 16.5 mg/kg; format: organism-based; parameters: dose 16.5 mg/kg; conditions: Urine; method in brief: as §2
[22] = system: Rattus norvegicus; test: Oral diuretic activity was evaluated by measuring K+ excretion in Rat at 81 mg/kg after […] (0-5 hr); format: ADME, organism-based, Urine; parameters: dose 81 mg/kg; method in brief: as §4
[23] = system: Rattus norvegicus; test: Maximum fall in mean arterial blood pressure was measured in SH rats when compound was administered at 20 mg/kg perorally; format: functional; conditions: route oral
[24] = system: Rattus norvegicus; test: Oral diuretic activity was evaluated by measuring K+ excretion in Rat at 27 mg/kg […] (0-5 hr); format: ADME, organism-based, Urine; parameters: dose 27 mg/kg; method in brief: as §4
[25] = system: Rattus norvegicus; test: Maximum fall in mean arterial blood pressure was measured in SH rats when compound was administered at 10 mg/kg perorally; format: functional; conditions: route oral
[26] = system: Canis familiaris; test: Oral diuretic activity was evaluated by measuring Cl- excretion in dog at 10 mg/kg after […] (0-6 hr); format: ADME, organism-based, Canis lupus familiaris, Urine; parameters: dose 10 mg/kg, route intraperitoneal; conditions: in vivo
[27] = system: Rattus norvegicus; test: Oral diuretic activity was evaluated by measuring Na+ excretion in Rat at 9 mg/kg after […] (0-5 hr); format: ADME, organism-based, Urine; parameters: dose 9 mg/kg; conditions: in vivo, ip
Method in brief: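 Female Charles-River rats (150–170 g) were kept overnight on a sugar diet with water ad libitum. Compound was dissolved in DMF, then diluted with water containing Tween 80 (3 drops/100 mL) to a final 4% DMF, and given po in 5.0 mL. Rats were housed three per metabolism cage. Urine from 0–5 h was analysed for Na+, K+ and Cl−, with concurrent placebo controls. Values are mequiv × 100 per cage, geometric mean of three cages per dose.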

[28] = system: Canis familiaris; test: Oral diuretic activity was evaluated by measuring Na+ excretion in dog at 0.3 mg/kg after ip administration (0-6 hr); format: ADME, organism-based, Canis lupus familiaris, Urine; parameters: dose 0.3 mg/kg, route intraperitoneal; conditions: in vivo; method in brief: as §3
[29] = system: Rattus norvegicus; test: Oral diuretic activity was evaluated by measuring K+ excretion in Rat at 9 mg/kg […] (0-5 hr); format: ADME, organism-based, Urine; parameters: dose 9 mg/kg; method in brief: as §4
[30] = system: Canis familiaris; test: Salidiuretic activity in dog following i.v. dosing at 5 mg/kg; format: functional, Canis lupus familiaris, Urine; parameters: unit not given beside the values; conditions: route intravenous
Method in brief: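 Conditioned female mongrel dogs, postabsorptive, got a 500 mL oral water load 1 h before pentobarbital anesthesia (30 mg/kg iv). After replicate 15-min control collections, compound was given as an iv stat injection.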

[31] = system: Canis familiaris; test: Compound administered intravenously was evaluated for salidiuretic activity measured as sodium ion excretion in Dog; Value ranges from 400-599; format: ADME, organism-based, Canis lupus familiaris, Urine; conditions: in vivo, iv; method in brief: as §1
[32] = system: Rattus norvegicus; test: Compound administered orally at a dose of 1 mg/kg was evaluated for salidiuretic activity measured as sodium ion excretion in Rat; conditions: in vivo, po
[33] = system: Canis familiaris; test: Compound administered intravenously at a dose of 5 mg/kg was evaluated for salidiuretic activity measured as sodium ion excretion in Dog; Value ranges from 600-799; format: ADME, organism-based, Canis lupus familiaris, Urine; parameters: dose 5 mg/kg, route intravenous; unit not given beside the values; conditions: in vivo, iv; method in brief: as §1
[34] = system: Canis familiaris; test: Compound administered intravenously at a dose of 5 mg/kg was evaluated for salidiuretic activity measured as sodium ion excretion in Dog; Value ranges from 400-599; format: ADME, organism-based, Canis lupus familiaris, Urine; parameters: dose 5 mg/kg, route intravenous; conditions: in vivo, iv; method in brief: as §1
[35] = system: Canis familiaris; test: Compound administered intravenously was evaluated for salidiuretic activity measured as sodium ion excretion in Dog; Value ranges from 100-299; format: ADME, organism-based, Canis lupus familiaris, Urine; conditions: in vivo, iv; method in brief: as §1
[36] = system: Canis familiaris; test: Compound administered intravenously at a dose of 5 mg/kg was evaluated for salidiuretic activity measured as sodium ion excretion in Dog; Value ranges from 0-99; format: ADME, organism-based, Canis lupus familiaris, Urine; parameters: dose 5 mg/kg, route intravenous; conditions: in vivo, iv; method in brief: as §1

SMILES: CCOC(=O)c1cc(Cl)c(O)c(CN)c1.Cl
Diuretic activity [2]: 100

SMILES: NS(=O)(=O)c1cc2c(cc1Cl)NCNS2(=O)=O [HYDROCHLOROTHIAZIDE]
Diuretic activity [3]: 0.4
MAP [4]: 26 mmHg
Diuretic activity [5]: 7.1
Diuretic activity [6]: 1.98
Diuretic activity [7]: 0.34
Diuretic activity [8]: 16.4
Diuretic activity [9]: 18.8
Diuretic activity [10]: 8.57
Duration [11]: >8 h and 12 h
Diuretic activity [12]: 22
Diuretic activity [13]: 1.8
Diuretic activity [14]: 1.54
Diuretic activity [15]: 4.8
Diuretic activity [16]: 1.56
Diuretic activity [17]: 26.3
Diuretic activity [18]: 2.4
Diuretic activity [19]: 7.4
Diuretic activity [20]: 19.6
Diuretic activity [21]: 0.6
Diuretic activity [22]: 0.37
MAP [23]: 25 mmHg
Diuretic activity [24]: 0.34
MAP [25]: 14 mmHg
Diuretic activity [26]: 22.9
Diuretic activity [27]: 1.12
Diuretic activity [28]: 5.4
Diuretic activity [29]: 0.38
Diuretic activity [30]: 250

SMILES: Cc1cc(Cl)c(O)c(CN)c1Cl.Cl
Diuretic activity [31]: 400

SMILES: CCc1c(Cl)cc(CN)c(O)c1Cl.Cl
Diuretic activity [3]: 0.4
Diuretic activity [34]: 400
Diuretic activity [13]: 1.8
Diuretic activity [18]: 2.4
Diuretic activity [21]: 0.6

SMILES: COc1c(Cl)c(OC)c(CN)c(O)c1Br.Cl
Diuretic activity [3]: 2.6
Diuretic activity [13]: 3.6
Diuretic activity [32]: 0.7
Diuretic activity [33]: 600
Diuretic activity [21]: 3.3

SMILES: Br.Cc1c(C)c(CN)c(O)c(Cl)c1Cl
Diuretic activity [3]: 2.6
Diuretic activity [13]: 3.6
Diuretic activity [32]: 0.7
Diuretic activity [33]: 600
Diuretic activity [21]: 3.3

SMILES: Cc1cc(C)c(CN)c(O)c1.Cl
Diuretic activity [13]: <0.2
Diuretic activity [32]: 1
Diuretic activity [36]: 0
Diuretic activity [18]: < 0.3

SMILES: Cl.NCc1c(O)c(C(F)(F)F)cc(Cl)c1Cl
Diuretic activity [3]: 1.4
Diuretic activity [34]: 400
Diuretic activity [13]: 3.3
Diuretic activity [21]: 2.7

SMILES: Cc1c(Cl)cc(Cl)c(O)c1CN.Cl
Diuretic activity [1]: > 900

SMILES: Cl.NCc1cc(C2CCCCC2)cc(Cl)c1O
Diuretic activity [31]: 400

The next lines start with results.

Diuretic activity [1]: > 900
SMILES: Br.Cc1c(C)c(Cl)c(Cl)c(CN)c1O

Diuretic activity [32]: 0.7
Diuretic activity [33]: 600
SMILES: CSc1cc(C(C)(C)C)cc(CN)c1O.Cl
Diuretic activity [3]: 2.6
Diuretic activity [13]: 3.6
Diuretic activity [21]: 3.3

Diuretic activity [35]: 100
SMILES: COc1cc(O)c(CN)c(OC)c1Cl.Cl

Diuretic activity [35]: 100
SMILES: Cc1cc(O)c(CN)c(C)c1Cl.Cl

Diuretic activity [34]: 400
SMILES: CC(C)Cc1cc(Cl)c(O)c(CN)c1.Cl
Diuretic activity [3]: 0.5
Diuretic activity [13]: 2.4
Diuretic activity [21]: 1.4

Diuretic activity [36]: 0
Diuretic activity [18]: 1.5
SMILES: CC(C)(C)c1ccc(O)c(CN)c1.Cl
Diuretic activity [3]: 0.3
Diuretic activity [13]: 1.2
Diuretic activity [21]: 0.5
